Results published in ChEMBL document CHEMBL4680175, “Sulfonamide-based ring-fused analogues for CAN508 as novel carbonic anhydrase inhibitors endowed with antitumor activity: Design, synthesis, and in vitro biological evaluation” (Eur J Med Chem, 2020).
Calls of active or inactive are those of the source. The calls are words filed in the database; no cut-off is given here.

Legend:
Carbonic anhydrase 1 = Carbonic anhydrase 1 (Homo sapiens, UniProt P00915); test: Inhibition of recombinant human carbonic anhydrase 1 preincubated with enzyme for 15 mins by phenol red dye based stopped flow CO2 hydrase assay
Carbonic anhydrase 9 = Carbonic anhydrase 9 (Homo sapiens, UniProt Q16790); test: Inhibition of recombinant human carbonic anhydrase 9 preincubated with enzyme for 15 mins by phenol red dye based stopped flow CO2 hydrase assay
Carbonic anhydrase 12 = Carbonic anhydrase 12 (Homo sapiens, UniProt O43570); test: Inhibition of recombinant human carbonic anhydrase 12 preincubated with enzyme for 15 mins by phenol red dye based stopped flow CO2 hydrase assay
[1] = biological target: Cyclin-dependent kinase 2/cyclin E1 (Homo sapiens, UniProt P24941); test: Inhibition of CDK2/cyclin E (unknown origin) expressed in baculovirus infected Sf21 insect cells using histone H1 as substrate in presence of [gamma33P]ATP
CDK9/cyclin T1 = CDK9/cyclin T1 (Homo sapiens, UniProt P50750); test: Inhibition of human full-length N-terminal GST/His6-tagged CDK9 (1 to 372 residues)/His6-tagged Cyclin-T1 (1 to 726 residues) expressed in sf9 cells using (YSPTSPS)2KK peptide as substrate in presence of [gamma33P]ATP
K562 = test: Antitumor activity against human K562 cells assessed as cell growth inhibition at 10 uM incubated for 48 hrs by sulforhodamine B assay; assay type: functional; settings: read-out: GI
In short: (§1)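 NCI Drug Evaluation Branch protocol: primary single-dose screen at 10 μM across a 57-line human cancer panel. Drug exposure is 48 h. Cell growth and viability are read by sulforhodamine B assay. Data are given as a mean graph of percent growth of treated cells and reported as percentage growth inhibition (GI%).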

MOLT-4 = test: Antitumor activity against human MOLT4 cells assessed as cell growth inhibition at 10 uM incubated for 48 hrs by sulforhodamine B assay; assay type: functional; settings: read-out: GI; in short: as §1
RPMI-8226 = test: Antitumor activity against human RPMI8226 cells assessed as cell growth inhibition at 10 uM incubated for 48 hrs by sulforhodamine B assay; assay type: functional; settings: read-out: GI; in short: as §1
HOP-62 = test: Antitumor activity against human HOP62 cells assessed as cell growth inhibition at 10 uM incubated for 48 hrs by sulforhodamine B assay; assay type: functional; settings: read-out: GI; in short: as §1
HOP-92 = test: Antitumor activity against human HOP92 cells assessed as cell growth inhibition at 10 uM incubated for 48 hrs by sulforhodamine B assay; assay type: functional; settings: read-out: GI; in short: as §1
NCI-H226 = test: Antitumor activity against human NCI-H226 assessed as cell growth inhibition at 10 uM incubated for 48 hrs by sulforhodamine B assay; assay type: functional; settings: read-out: GI; in short: as §1
NCI-H322M = test: Antitumor activity against human NCI-H322M cells assessed as cell growth inhibition at 10 uM incubated for 48 hrs by sulforhodamine B assay; assay type: functional; settings: read-out: GI; in short: as §1
NCI-H460 = test: Antitumor activity against human NCI-H460 cells assessed as cell growth inhibition at 10 uM incubated for 48 hrs by sulforhodamine B assay; assay type: functional; settings: read-out: GI; in short: as §1
NCI-H522 = test: Antitumor activity against human NCI-H522 cells assessed as cell growth inhibition at 10 uM incubated for 48 hrs by sulforhodamine B assay; assay type: functional; settings: read-out: GI; in short: as §1
HCT-116 = test: Antitumor activity against human HCT116 cells assessed as cell growth inhibition at 10 uM incubated for 48 hrs by sulforhodamine B assay; assay type: functional; settings: read-out: GI; in short: as §1
KM12 = test: Antitumor activity against human KM12 cells assessed as cell growth inhibition at 10 uM incubated for 48 hrs by sulforhodamine B assay; assay type: functional; settings: read-out: GI; in short: as §1
SF-268 = test: Antitumor activity against human SF268 cells assessed as cell growth inhibition at 10 uM incubated for 48 hrs by sulforhodamine B assay; assay type: functional; settings: read-out: GI; in short: as §1
SF-539 = test: Antitumor activity against human SF539 cells assessed as cell growth inhibition at 10 uM incubated for 48 hrs by sulforhodamine B assay; assay type: functional; settings: read-out: GI; in short: as §1
SNB-75 = test: Antitumor activity against human SNB-75 cells assessed as cell growth inhibition at 10 uM incubated for 48 hrs by sulforhodamine B assay; assay type: functional; settings: read-out: GI
In short: (§2)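 NCI one-dose screen: 57-cell-line panel exposed at 10 μM for 48 h, Drug Evaluation Branch protocol. Growth and viability read by sulforhodamine B; data given as percent growth inhibition from the mean-graph of percent growth of treated cells.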

U-251 = test: Antitumor activity against human U251 cells assessed as cell growth inhibition at 10 uM incubated for 48 hrs by sulforhodamine B assay; assay type: functional; settings: read-out: GI; in short: as §2
LOX IMVI = test: Antitumor activity against human LOX IMVI cells assessed as cell growth inhibition at 10 uM incubated for 48 hrs by sulforhodamine B assay; assay type: functional; settings: read-out: GI; in short: as §1
Malme-3M = test: Antitumor activity against human MALME-3M cells assessed as cell growth inhibition at 10 uM incubated for 48 hrs by sulforhodamine B assay; assay type: functional; settings: read-out: GI; in short: as §1
CAKI-1 = test: Antitumor activity against human CAKI-1 cells assessed as cell growth inhibition at 10 uM incubated for 48 hrs by sulforhodamine B assay; assay type: functional; settings: read-out: GI; in short: as §1
SK-MEL-2 = test: Antitumor activity against human SK-MEL-2 cells assessed as cell growth inhibition at 10 uM incubated for 48 hrs by sulforhodamine B assay; assay type: functional; settings: read-out: GI; in short: as §1
SK-MEL-5 = test: Antitumor activity against human SK-MEL-5 cells assessed as cell growth inhibition at 10 uM incubated for 48 hrs by sulforhodamine B assay; assay type: functional; settings: read-out: GI; in short: as §1
IGROV-1 = test: Antitumor activity against human IGROV1 cells assessed as cell growth inhibition at 10 uM incubated for 48 hrs by sulforhodamine B assay; assay type: functional; settings: read-out: GI; in short: as §1
OVCAR-3 = test: Antitumor activity against human OVCAR-3 cells assessed as cell growth inhibition at 10 uM incubated for 48 hrs by sulforhodamine B assay; assay type: functional; settings: read-out: GI; in short: as §1
OVCAR-8 = test: Antitumor activity against human OVCAR-8 cells assessed as cell growth inhibition at 10 uM incubated for 48 hrs by sulforhodamine B assay; assay type: functional; settings: read-out: GI; in short: as §1
PC-3 = test: Antitumor activity against human PC-3 cells assessed as cell growth inhibition at 10 uM incubated for 48 hrs by sulforhodamine B assay; assay type: functional; settings: read-out: GI; in short: as §1
RXF 393 = test: Antitumor activity against human RXF 393 cells assessed as cell growth inhibition at 10 uM incubated for 48 hrs by sulforhodamine B assay; assay type: functional; settings: read-out: GI; in short: as §1
SN12C = test: Antitumor activity against human SN12C cells assessed as cell growth inhibition at 10 uM incubated for 48 hrs by sulforhodamine B assay; assay type: functional; settings: read-out: GI; in short: as §1
MDA-MB-231 = test: Antitumor activity against human MDA-MB-231/ATCC cells assessed as cell growth inhibition at 10 uM incubated for 48 hrs by sulforhodamine B assay; assay type: functional; settings: read-out: GI; in short: as §1
Hs-578T = test: Antitumor activity against human HS 578T cells assessed as cell growth inhibition at 10 uM incubated for 48 hrs by sulforhodamine B assay; assay type: functional; settings: read-out: GI; in short: as §1
BT-549 = test: Antitumor activity against human BT-549 cells assessed as cell growth inhibition at 10 uM incubated for 48 hrs by sulforhodamine B assay; assay type: functional; settings: read-out: GI; in short: as §1
T47D = test: Antitumor activity against human T-47D cells assessed as cell growth inhibition at 10 uM incubated for 48 hrs by sulforhodamine B assay; assay type: functional; settings: read-out: GI; in short: as §2
MDA-MB-468 = test: Antitumor activity against human MDA-MB-468 cells assessed as cell growth inhibition at 10 uM incubated for 48 hrs by sulforhodamine B assay; assay type: functional; settings: read-out: GI; in short: as §1
NCI/ADR-RES = test: Antitumor activity against human NCI/ADR-RES cells assessed as cell growth inhibition at 10 uM incubated for 48 hrs by sulforhodamine B assay; assay type: functional, cell-based; in short: as §1
MCF7 = test: Antitumor activity against human MCF7 cells assessed as cell growth inhibition at 10 uM incubated for 48 hrs by sulforhodamine B assay; assay type: functional; settings: read-out: GI; in short: as §1

Chain of CDK9/cyclin T1 (O60563 whole entry, the tested form may be a part): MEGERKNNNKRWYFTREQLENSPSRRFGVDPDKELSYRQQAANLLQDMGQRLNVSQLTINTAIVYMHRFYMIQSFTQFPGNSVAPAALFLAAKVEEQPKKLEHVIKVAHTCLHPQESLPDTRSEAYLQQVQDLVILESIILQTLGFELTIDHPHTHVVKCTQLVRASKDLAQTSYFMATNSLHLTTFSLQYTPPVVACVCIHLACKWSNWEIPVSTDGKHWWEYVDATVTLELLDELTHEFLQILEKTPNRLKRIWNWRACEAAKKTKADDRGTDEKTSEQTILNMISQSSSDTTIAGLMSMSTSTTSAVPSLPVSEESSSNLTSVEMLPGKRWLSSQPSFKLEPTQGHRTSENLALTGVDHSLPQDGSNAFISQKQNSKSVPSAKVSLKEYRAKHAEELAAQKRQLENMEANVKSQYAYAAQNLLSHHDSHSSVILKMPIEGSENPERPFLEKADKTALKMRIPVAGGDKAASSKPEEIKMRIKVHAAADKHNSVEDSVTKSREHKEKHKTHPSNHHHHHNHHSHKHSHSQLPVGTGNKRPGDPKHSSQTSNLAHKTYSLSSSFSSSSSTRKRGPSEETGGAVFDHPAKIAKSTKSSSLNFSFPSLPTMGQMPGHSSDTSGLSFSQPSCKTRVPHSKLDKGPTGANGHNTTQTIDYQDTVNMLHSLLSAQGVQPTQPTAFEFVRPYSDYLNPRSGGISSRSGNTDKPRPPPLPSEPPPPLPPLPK
Chain of CDK9/cyclin T1 (P50750 whole entry, the tested form may be a part): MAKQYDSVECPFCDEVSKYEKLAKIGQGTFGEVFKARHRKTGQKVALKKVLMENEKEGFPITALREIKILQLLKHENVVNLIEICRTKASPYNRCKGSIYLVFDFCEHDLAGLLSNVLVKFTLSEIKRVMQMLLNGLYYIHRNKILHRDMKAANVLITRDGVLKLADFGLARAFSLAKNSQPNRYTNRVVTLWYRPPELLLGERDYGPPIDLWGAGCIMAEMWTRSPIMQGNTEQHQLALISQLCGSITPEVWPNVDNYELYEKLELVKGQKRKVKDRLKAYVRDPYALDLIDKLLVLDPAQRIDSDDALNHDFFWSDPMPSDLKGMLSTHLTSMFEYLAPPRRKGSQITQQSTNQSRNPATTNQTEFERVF
Chain of Carbonic anhydrase 12 (O43570 whole entry): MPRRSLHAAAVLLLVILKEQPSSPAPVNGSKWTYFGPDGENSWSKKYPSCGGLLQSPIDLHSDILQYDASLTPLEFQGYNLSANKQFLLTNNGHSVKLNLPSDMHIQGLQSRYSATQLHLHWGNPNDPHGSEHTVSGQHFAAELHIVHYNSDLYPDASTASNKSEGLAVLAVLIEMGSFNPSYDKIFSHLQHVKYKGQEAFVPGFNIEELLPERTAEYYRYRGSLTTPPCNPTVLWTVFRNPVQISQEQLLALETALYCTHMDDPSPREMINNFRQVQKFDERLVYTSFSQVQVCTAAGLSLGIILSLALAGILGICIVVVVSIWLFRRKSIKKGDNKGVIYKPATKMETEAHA
Chain of Carbonic anhydrase 1 (P00915 whole entry): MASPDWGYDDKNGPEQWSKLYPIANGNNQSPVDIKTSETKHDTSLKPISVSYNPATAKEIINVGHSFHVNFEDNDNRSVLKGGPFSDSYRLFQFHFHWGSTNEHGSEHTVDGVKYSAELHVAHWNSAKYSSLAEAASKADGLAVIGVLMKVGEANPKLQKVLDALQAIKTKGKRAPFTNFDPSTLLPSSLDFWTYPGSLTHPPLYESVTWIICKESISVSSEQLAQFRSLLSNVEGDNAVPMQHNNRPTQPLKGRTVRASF

SMILES | Ki (Carbonic anhydrase 1) | Ki (Carbonic anhydrase 9) | Ki (Carbonic anhydrase 12) | IC50 [1] | IC50 (CDK9/cyclin T1) | inhibition of growth at 10 µM (K562) | inhibition of growth at 10 µM (MOLT-4) | inhibition of growth at 10 µM (RPMI-8226) | inhibition of growth at 10 µM (HOP-62) | inhibition of growth at 10 µM (HOP-92) | inhibition of growth at 10 µM (NCI-H226) | inhibition of growth at 10 µM (NCI-H322M) | inhibition of growth at 10 µM (NCI-H522) | inhibition of growth at 10 µM (HCT-116) | inhibition of growth at 10 µM (KM12) | inhibition of growth at 10 µM (SF-539) | inhibition of growth at 10 µM (SNB-75) | inhibition of growth at 10 µM (U-251) | inhibition of growth at 10 µM (LOX IMVI) | inhibition of growth at 10 µM (Malme-3M) | further results
Cc1ccc(-c2cn3nc(N)c(/N=N/c4ccc(S(N)(=O)=O)cc4)c3[nH]2)cc1 | 1200 nM | 9.4 nM | 27.7 nM | 20300 nM | > 12500 nM | 48% | 55% | 60% | 39% | 35% | 27% | 69% | 57% | 62% | 46% | 56% | 66% | 44% | 70% | 63% | inhibition of growth at 10 µM (NCI-H460): 67%; inhibition of growth at 10 µM (SF-268): 49%; inhibition of growth at 10 µM (CAKI-1): 86%; inhibition of growth at 10 µM (SK-MEL-2): 57%; inhibition of growth at 10 µM (SK-MEL-5): 51%; inhibition of growth at 10 µM (IGROV-1): 80%; inhibition of growth at 10 µM (OVCAR-3): 36%; inhibition of growth at 10 µM (OVCAR-8): 47%; inhibition of growth at 10 µM (PC-3): 43%; inhibition of growth at 10 µM (RXF 393): 56%; inhibition of growth at 10 µM (SN12C): 63%; inhibition of growth at 10 µM (MDA-MB-231): 42%; inhibition of growth at 10 µM (Hs-578T): 64%; inhibition of growth at 10 µM (BT-549): 33%; inhibition of growth at 10 µM (T47D): 39%; inhibition of growth at 10 µM (MDA-MB-468): 48%; Activity (NCI/ADR-RES): inactive
N#Cc1c(-c2ccc(F)cc2)nc2c(/N=N/c3ccc(S(N)(=O)=O)cc3)c(N)nn2c1N | 2440 nM | 8.8 nM | 10.9 nM | > 12500 nM | > 12500 nM | 33% | 62% | 60% | 21% | 58% | 25% | 21% | 32% | 24% | 53% | 28% | 33% | 28% | 28% | 20% | inhibition of growth at 10 µM (SK-MEL-2): 25%; inhibition of growth at 10 µM (SK-MEL-5): 31%; inhibition of growth at 10 µM (IGROV-1): 36%; inhibition of growth at 10 µM (OVCAR-3): 20%; inhibition of growth at 10 µM (OVCAR-8): 25%; inhibition of growth at 10 µM (PC-3): 29%; inhibition of growth at 10 µM (RXF 393): 59%; inhibition of growth at 10 µM (SN12C): 24%; inhibition of growth at 10 µM (MCF7): 59%; inhibition of growth at 10 µM (MDA-MB-231): 37%; inhibition of growth at 10 µM (Hs-578T): 23%; inhibition of growth at 10 µM (T47D): 48%; inhibition of growth at 10 µM (MDA-MB-468): 71%; Activity (NCI/ADR-RES): inactive
